Source: PubChem BioAssay
This is a sample that favours compounds with a hit; in the whole collection about 5.8% have one here.
GASC1 inh: inhibitors of GASC-1 (KDM4C) histone demethylase, primary screen, biochemical, single concentration HTS; Lysine-specific demethylase 4C (Homo sapiens), Q9H3R0; GST-KDM4C 2-372, H3K9me3 peptide, LANCE TR-FRET; inhibition, % at 12.5 µM; 96,000 compounds, 0.15% hits;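 active = mean replicate inhibition above about 25%, with at least 55% of replicates also reaching it, limit read from the data, passing the limit was not always enough; inconclusive = only one of those two conditions met; inactive = neither condition met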
Target sequence (Q9H3R0 2-372 limits assumed): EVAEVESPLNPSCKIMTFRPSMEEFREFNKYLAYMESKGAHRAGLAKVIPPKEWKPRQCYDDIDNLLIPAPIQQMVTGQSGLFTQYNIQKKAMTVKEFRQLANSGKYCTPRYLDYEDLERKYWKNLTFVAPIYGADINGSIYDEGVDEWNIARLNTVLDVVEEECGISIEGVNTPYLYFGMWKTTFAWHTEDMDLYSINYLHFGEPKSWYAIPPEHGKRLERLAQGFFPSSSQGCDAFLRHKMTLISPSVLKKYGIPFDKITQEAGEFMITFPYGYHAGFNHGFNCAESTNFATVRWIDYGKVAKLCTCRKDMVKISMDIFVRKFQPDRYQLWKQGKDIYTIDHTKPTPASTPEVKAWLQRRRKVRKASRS
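Compound: one test concentration per compound; Material: GST-GASC-1 enzyme fragment 2-372; Amount: GASC-1 enzyme at 10 nM final in reaction; Also added: H3K9me3 peptide substrate, Fe(II), 2-oxoglutarate; Technique: LANCE TR-FRET; Times: 30 min demethylation and 1 h detection at room temperature.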
IDH1 R132H inh: inhibitors of IDH1 R132H reductase, primary screen, biochemical, plate reader, single point | 70,000 compounds, 0.18% hits | diaphorase/resazurin fluorescence, 60 min | inhibition, % at 10 µM | Isocitrate dehydrogenase [NADP] cytoplasmic (Homo sapiens), O75874; in the data active = inhibition above about 34%; inconclusive = no clear call, values can overlap the other calls; inactive = below about 11%;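 note: 0% = DMSO and 100% = no enzyme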
T cruzi growth-1: T. cruzi intracellular proliferation inhibitors, primary screen, cell-based, beta-gal Tulahuen parasites, NIH3T3 host, luminescence; 77,000 compounds, 5.9% hits; inhibition, % at 8.34 µM; T. cruzi beta-gal in NIH3T3, GalScreen luminescence, 90 h;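 active = mean inhibition above about 93%, with at least 55% of replicates each passing it, limit read from the data, passing the limit was not always enough; inconclusive = only one of those two conditions holds; inactive = neither condition holds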
Pf Dd2 growth: P. falciparum Dd2 growth inhibitors, primary screen, SYBR Green fluorescence, single dose replicates; 72 h; stronger effect = lower value; activity change, % at 10 µM; 94,000 compounds, 2.3% hits; in the data active = activity change below about -80%; inconclusive = no clear call, values can overlap the other calls
T cruzi growth-2: T. cruzi intracellular proliferation inhibitors, confirmation, cell-based, NIH3T3 host, beta-gal parasite, luminescence, cherry-pick. inhibition, % at 8.35 µM. T. cruzi beta-gal in NIH3T3, GalScreen luminescence, 90 h. 5,600 compounds, 72% hits. shares compounds with T cruzi growth-1;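 active = mean replicate inhibition above about 95% and at least 55% of replicates individually reaching it, limit read from the data; inconclusive = only one of the two criteria is met; inactive = neither criterion is met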
T cruzi growth-3: inhibitors of intracellular T. cruzi replication, confirmation, NIH3T3 host cells, beta-gal parasites, cherry-pick, set 2; shares compounds with T cruzi growth-1; T. cruzi beta-gal in NIH3T3, GalScreen luminescence, 90 h; inhibition, % at 2.09 µM; 5,600 compounds, 21% hits; AID 651740, 2012;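 active = mean inhibition above about 95%, with at least 55% of replicates also reaching it, limit read from the data; inconclusive = meets just one of the two conditions; inactive = meets neither condition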;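 note: plate controls were neutral control median for no effect and positive control median for full effect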
NIH3T3 tox: cytotoxicity in mouse NIH/3T3 fibroblasts, confirmation, cytotoxicity control for T. cruzi proliferation inhibitor project, cell-based, cherry-pick, single point; shares compounds with T cruzi growth-1; cytotoxicity (signal decrease), % at 8.35 µM; NIH/3T3 viability, CellTiter-Glo ATP luminescence, 90 h; 5,600 compounds, 14% hits;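 active = mean signal decrease across replicates above about 35% based on untreated-well scatter, with enough replicates individually passing, limit read from the data; inconclusive = no rule stated though some were filed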;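 note: 0% = median of neutral control wells and 100% = median of positive control wells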
3T3 cytotox 2: NIH/3T3 fibroblast cytotoxicity, confirmation, cytotoxicity control, cell-based, cherry-pick, single point, set 2; shares compounds with T cruzi growth-1; NIH/3T3 viability, CellTiter-Glo ATP luminescence, 90 h; inhibition, % at 24.9 µM; 5,600 compounds, 56% hits; AID 651744, 2012;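 active = mean loss of cell viability signal at or above a set limit, and enough replicates individually reaching it; inconclusive = meets only the mean limit or only the replicate share; inactive = meets neither condition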;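 note: 0% = median of neutral control wells and 100% = median of positive control wells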
Active calls of the source: *; ? = inconclusive; / = no result given.

SMILES	GASC1 inh	IDH1 R132H inh	T cruzi growth-1	Pf Dd2 growth	T cruzi growth-2	T cruzi growth-3	NIH3T3 tox	3T3 cytotox 2
COc1ccc(S(=O)(=O)N2CCC3(CC2)CN(C(=O)c2cccnc2)[C@@H](CO)c2c3c3ccc(OC)cc3n2C)cc1	0	/	/	-33	/	/	/	/
O=C(NC1CCCC1)N1CCCCN2[C@H](CO)[C@@H](c3ccc(-c4ccccc4)cc3)[C@H]2C1	-3	/	61	1	/	/	/	/
COc1cccc(NC(=O)N(C)C[C@H]2Oc3cc(C#Cc4ccncc4)ccc3S(=O)(=O)N([C@H](C)CO)C[C@H]2C)c1	-2	0	56	-47	/	/	/	/
C[C@@H]1CCCCO[C@@H](CN(C)Cc2ccccc2)[C@H](C)CN([C@@H](C)CO)C(=O)c2cc(NC(=O)Nc3ccc(F)cc3)ccc2O1	1	-1	?	?	103*	44	10	105*
CC(=O)N(C)C[C@@H]1[C@@H](c2ccc(C3=CCCC3)cc2)[C@@H](CO)N1CC1CC1	2	/	42	-24	/	/	/	/
CN(C)C(=O)c1ccc(-c2ccccc2[C@H]2[C@@H](CO)N(C(=O)C3CCCC3)[C@H]2C#N)cc1	-1	/	/	2	/	/	/	/
C[C@@H]1CCCCO[C@@H](CN(C)CC2CCCCC2)[C@H](C)CN([C@H](C)CO)C(=O)c2cc(NC(=O)Nc3ccc(F)cc3)ccc2O1	0	2	105*	-90*	95*	112*	21	102*
COc1ccccc1NC(=O)N[C@@H]1CC[C@H](CCn2cc(-c3cccnc3)nn2)O[C@H]1CO	2	0	3	-29	/	/	/	/
O=C(Cc1ccccn1)N[C@H]1CC[C@H](CCn2cc(-c3ccccc3)nn2)O[C@@H]1CO	-2	0	14	12	/	/	/	/
COc1ccc(S(=O)(=O)N(C)C[C@@H]2OCCCC[C@H](C)Oc3ccc(NC(=O)Nc4ccccc4)cc3C(=O)N([C@@H](C)CO)C[C@@H]2C)cc1	-1	0	?	-86*	105*	72	7	25
C[C@@H]1CCCCO[C@H](CN(C)C(=O)Nc2ccc3c(c2)OCO3)[C@H](C)CN([C@H](C)CO)C(=O)c2cc(NC(=O)Nc3ccc(F)cc3)ccc2O1	-2	1	102*	-88*	100*	64	-10	-4
Cc1noc(C)c1S(=O)(=O)Nc1ccc2c(c1)C(=O)N([C@H](C)CO)C[C@H](C)[C@@H](CN(C)Cc1ccc(C(F)(F)F)cc1)OCCCC[C@H](C)O2	-2	/	100*	-12	110*	107*	6	105*
C[C@@H]1CN([C@@H](C)CO)S(=O)(=O)c2ccc(-c3cccc(F)c3)cc2O[C@H]1CN(C)C(=O)Nc1cc(F)ccc1F	8	3	115*	-44	101*	63	51*	57*
C[C@@H]1CN([C@H](C)CO)S(=O)(=O)c2ccc(C3=CCCC3)cc2O[C@@H]1CN(C)C(=O)C1CCCCC1	0	/	115*	-51	102*	80	?	25
O=C(C[C@@H]1C[C@@H]2c3cc(NC(=O)Nc4ccc(C(F)(F)F)cc4)ccc3O[C@@H]2[C@H](CO)O1)NCc1ccc(Cl)cc1	0	0	166*	-45	109*	2	-12	-17
C[C@@H]1CN([C@H](C)CO)C(=O)Cc2cc(NC(=O)Nc3ccc4c(c3)OCO4)ccc2O[C@H]1CN(C)Cc1ccc(C(=O)Nc2ccccc2N)cc1	0	0	47	5	/	/	/	/
CC(C)CC#Cc1ccc2c(c1)O[C@@H](CN(C)C(=O)NC1CCCC1)[C@H](C)CN([C@@H](C)CO)S2(=O)=O	-1	29	118*	-23	100*	77	19	9
O=C(c1ccccn1)N1CC[C@@H]2[C@@H](CO)Nc3ccc(-c4ccccc4)cc3[C@@H]21	0	/	105*	-32	101*	86	-18	-14
CCCN(C)C[C@H]1OCCCC[C@@H](C)Oc2ccc(NC(=O)CCC(F)(F)F)cc2C(=O)N([C@H](C)CO)C[C@@H]1C	-1	2	50	-61	/	/	/	/
C/C=C/c1ccc2c(c1)O[C@H](CN(C)Cc1cccnc1)[C@@H](C)CN([C@H](C)CO)S2(=O)=O	0	?	106*	-22	103*	100*	48*	71*
CC(C)NC(=O)N(C)C[C@H]1OCCCC[C@H](C)Oc2ccc(NC(=O)Cc3ccccc3)cc2C(=O)N([C@@H](C)CO)C[C@@H]1C	-1	-2	23	-48	/	/	/	/
CC(=O)NC[C@H]1[C@@H](c2ccc(-c3cccc(F)c3)cc2)[C@@H](CO)N1C(=O)C1CC1	1	/	/	-6	/	/	/	/
CC(C)NC(=O)Nc1ccc2c(c1)C(=O)N([C@@H](C)CO)C[C@@H](C)[C@@H](CN(C)C(=O)NC1CCCCC1)OCCCC[C@H](C)O2	-1	1	5	-32	/	/	/	/
COc1ccc(CN(C)C[C@H]2Oc3ccc(NC(=O)Nc4ccc5c(c4)OCO5)cc3CC(=O)N([C@H](C)CO)C[C@H]2C)cc1	0	2	99*	31	110*	20	1	8
CN(C[C@@H]1[C@H](c2ccccc2)[C@H](CO)N1Cc1ccccn1)S(C)(=O)=O	2	/	73	15	/	/	/	/
COc1ccc(NC(=O)Nc2ccc3c(c2)C(=O)N([C@H](C)CO)C[C@H](C)[C@H](CN(C)S(=O)(=O)c2cccs2)OCCCC[C@H](C)O3)cc1	0	2	103*	-27	107*	38	6	30*
C[C@@H]1CN([C@@H](C)CO)C(=O)CCCn2nncc2CO[C@@H]1CN(C)Cc1ccc(C(=O)Nc2ccccc2N)cc1	0	/	82	0	/	/	/	/
COc1ccc(OC)c(NC(=O)c2ccc(Cl)c(S(=O)(=O)Nc3ccc(C)cc3C)c2)c1	/	0	/	/	/	/	/	/
